E-selectin induc: E-selectin induction on HUVECs; P16581; HUVEC E-selectin immunofluorescence imaging; normalized: neutral wells 0, TNF-alpha wells 100; activation, % at 7.58 µM; actives 0.37% (n = 260,000); AID 686992;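 active = mean E-selectin-positive cell signal at least 10% of the positive control, reached in at least 60% of replicates, without over 20% cell loss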
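Test system: HUVEC | Signal: Immunofluorescence imaging | Read-out: Percent E-selectin-positive cells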
CFTR F508del cor: CFTR F508del correction in bronchial cells. CFBE cells, YFP halide quenching; stimulated with forskolin plus potentiator P3; % fluorescence drop versus neutral controls. activity (quench increase), % at 7.58 µM. actives 0.36% (n = 350,000). AID 720511;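 active = mean added fluorescence quench of at least 8% versus neutral control, with both replicates also reaching 8%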;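 note: cells transiently co-express mutant CFTR-F508del with the halide-sensitive YFP; corrector assay measuring rescue of mutant channel to the surface after 24 h compound exposure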
Env fusion inh: HIV envelope-mediated fusion inhibition. HeLa-JRFL Env/CEM21 cell fusion, luciferase. inhibition, % at 12.3 µM. actives 1.1% (n = 360,000). AID 651610;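 active = mean replicate inhibition score of at least 50 and every replicate individually at or above 50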;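 note: 0% = plate neutral controls and 100% = maraviroc near 300 nM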
S100A4 inh HTS: inhibitors of human S100A4 binding to myosin IIA peptide | P26447 | S100A4/TAMRA-MyoIIA peptide fluorescence polarization | inhibition, % at 10.7 µM | actives 0.14% (n = 360,000) | AID 652163;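 active = mean inhibition of at least 70% across replicates, with every replicate also reaching that level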
Target sequence (P26447 whole entry, looked up): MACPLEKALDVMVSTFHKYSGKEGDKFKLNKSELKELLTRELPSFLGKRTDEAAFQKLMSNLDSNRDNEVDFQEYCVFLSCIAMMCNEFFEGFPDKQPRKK
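Compound dosing: one dose per compound; test system: human S100A4 monomer with TAMRA-labelled myosin IIA peptide; probe or stimulus: TAMRA-labelled myosin IIA heavy-chain peptide probe, 5 nM; medium: HEPES buffer with Ca2+, pH 7.2; schedule: 5 min incubation before reading; benchmarks: neutral control DMSO, positive control TFP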
FGF22 binding: binders of recombinant human FGF22 by thermal shift | Q9HCT0 | actives 1.5% (n = 340,000) | activity (Tm shift, normalised), % at 9.99 µM | SYPRO orange fluorescence; percent of sucrose octasulfate shift, DMSO zero | AID 651658;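 active = mean Tm shift, scaled 0 neutral to 100 positive control, at about 1.3% or above, every replicate too, limit read from the data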
Target sequence (Q9HCT0 whole entry, looked up): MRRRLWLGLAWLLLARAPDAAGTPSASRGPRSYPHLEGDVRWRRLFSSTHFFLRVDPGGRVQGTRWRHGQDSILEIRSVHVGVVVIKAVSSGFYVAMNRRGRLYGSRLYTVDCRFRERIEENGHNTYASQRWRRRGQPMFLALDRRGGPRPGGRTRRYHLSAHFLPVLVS
* = called active by the depositor; ? = inconclusive; · = no result given; + = active, no number; [ ] = dose if it differs, or a comment. Rows were chosen to be rich in hits. Some 2.7% of all compounds tested hit in one or more screens of this group.

SMILES	E-selectin induc	CFTR F508del cor	Env fusion inh	S100A4 inh HTS	FGF22 binding
CC(OC(=O)c1nsc(Cl)c1Cl)C(=O)NCCc1ccccc1 (configuration not stated)	29*	-4	-19	-2	0
CC(=O)N1C(c2ccccc2O)C[C@]2(C)CC(=O)NC12 (some centres not stated)	·	1	4	9	0
O=C(COc1ccc2ccc(=O)oc2c1)NCCN1CCOCC1	0	-2	-5	3	0
O=C(Nc1ccccc1)Nc1ccc(F)cc1F	4	-1	-7	-8	43*
Cc1cccc(C(C(N)=O)c2ncc(C(F)(F)F)cc2Cl)c1 (configuration not stated)	1	-3	-5	2	44*
CCOC(=O)c1cc(=O)nc(N)s1	0	0	·	-2	43*
COc1ccc(C(C(=O)NC(C)(C)C)N(Cc2ccccc2)C(=O)CCC(=O)Nc2cc(C)on2)cc1 (configuration not stated)	·	-2	0	-24	·
C[C@H]1CN([C@@H](C)CO)C(=O)c2cc(NC(=O)Cn3cnnn3)ccc2O[C@H]1CN(C)S(=O)(=O)c1ccccc1	36*	-1	-2[16.7 µM]	6	0
COc1ccc(CN(C)CC(=O)Nc2c(C)cccc2C)c(OC)c1	·	2	-73	1	43*
COc1ccc2c3c(n(C)c2c1)[C@H](CO)N(C(=O)C1CCOCC1)CC31CCN(Cc2cccc(F)c2)CC1	0	-1	55*[16.7 µM]	2	0
O=C(O)C[C@H]1C[C@@H]2c3cc(NS(=O)(=O)c4ccccc4)ccc3O[C@@H]2[C@@H](CO)O1	-1	-1	·	1	0
O=c1cc(Cc2nnc(SCc3ccccc3)n2-c2ccc(Cl)cc2)[nH]c(=O)[nH]1	·	1	-2	8	0
C[C@H]1CN([C@@H](C)CO)C(=O)c2cc(NC(=O)NC3CCCCC3)ccc2O[C@@H]1CN(C)Cc1ccc(C(=O)O)cc1	-2	1	·	96*	0
COc1cccc2c1C(=O)c1c(O)c3c(c(O)c1C2=O)C[C@@](O)(C(=O)CO)C[C@@H]3OC1CC(N)C(O)C(C)O1 (some centres not stated)	?	14*	-201	187*	0
C[C@H](CO)N1C[C@H](C)[C@H](CN(C)S(C)(=O)=O)Oc2ncc(C#CC3CC3)cc2C1=O	-2	-1	-17[16.7 µM]	5	0
Cc1ccc(CNC(=O)c2ccc(N3CCCC3=O)cc2)cc1	·	·	-77	·	·
O=C1CCCc2c1cc(C(=O)O)c(=O)n2-c1ccccc1	·	-2	-20	0	43*
CO[C@H]1CN(C)C(=O)c2ccc(NC(=O)C3CCC3)cc2OC[C@@H](C)N(Cc2ccncc2)C[C@H]1C	0	5	·	53	0
CC(C)NC(=O)Nc1ccc2c(c1)C(=O)N([C@@H](C)CO)C[C@H](C)[C@@H](CN(C)S(=O)(=O)c1ccc(F)cc1)OCCCC[C@H](C)O2	0	-2	-44[16.7 µM]	12	0
CC(=O)[C@@]1(O)Cc2c(O)c3c(c(O)c2[C@H](O[C@H]2C[C@H](N)[C@H](O)[C@H](C)O2)C1)C(=O)c1ccccc1C3=O	3	22*	95*	+	0
CCCNC(=O)N1CC2(CN(CC3CCCCC3)C2)c2c(n(C)c3cc(OC)ccc23)[C@H]1CO	0	9.3*	·	8	0
C[C@@H]1CN([C@@H](C)CO)C(=O)c2cc(-c3cccnc3)cnc2O[C@@H]1CN(C)C(=O)C1CCC1	0	-2	-6[16.7 µM]	2	0
Cc1nn(C)cc1NC(=O)C[C@H]1CC[C@H]2[C@@H](COc3ccc(NC(=O)C(C)C)cc3C(=O)N2C)O1	0	0	-1[16.7 µM]	·	0
CN(C)CCCNC(=O)C[C@H]1C=C[C@H](NC(=O)Cc2cccnc2)[C@H](CO)O1	0	1	-24[16.7 µM]	-2	0
Cc1ccc(N(C(=O)Cc2cccs2)C(C(=O)NC2CCCCC2)c2ccccn2)cc1C (configuration not stated)	·	·	82*	·	·
SMILES	E-selectin induc	CFTR F508del cor	Env fusion inh	S100A4 inh HTS	FGF22 binding
Cc1nc(Nc2ccc(O)cc2)c2c3c(sc2n1)CCCC3	1	-2	12	-3	0
COCC(=O)Nc1ccc2c(c1)C(=O)N(C)[C@@H]1CC[C@H](CC(=O)NCc3ccc(OC)cc3)O[C@H]1CO2	0	1	14[16.7 µM]	·	0
CC(C)(C)C1CCc2c(sc(NC(=O)CSc3ncn[nH]3)c2C#N)C1 (configuration not stated)	·	·	-50	·	·
CN(C)N1C(N)=C(C#N)C(c2ccc(F)cc2)C2=C1CCCC2=O (configuration not stated)	0	0	2	-4	0
Cc1cc(C)n2nc(SCc3nnc(-c4cccs4)o3)nc2n1	·	-2	-4	-4	43*
O=C(COc1cccc2cccnc12)N1CCc2ccccc21	·	-2	-132	4	43*
COc1ccc(CC2C(=O)NC(C)C(=O)N(C)C3Cc4ccc(cc4)Oc4cc(ccc4O)CC(C(=O)NC(C)C(=O)NC(C)C(=O)N2C)N(C)C3=O)cc1 (configuration not stated)	-1	0	77*	13	0
C[C@@H]1CN([C@@H](C)CO)C(=O)c2cc(NC(=O)Nc3ccc(C(F)(F)F)cc3)ccc2O[C@@H]1CN(C)C	0	-1	·	11	0
CC(C)c1cn(CC[C@H]2CC[C@H](NS(=O)(=O)c3ccccc3)[C@H](CO)O2)nn1	1	-1	-11[16.7 µM]	-14	0
COc1ccc(S(=O)(=O)N(C)C[C@@H]2Oc3ccc(NC(=O)Cn4cnnn4)cc3CC(=O)N([C@@H](C)CO)C[C@H]2C)cc1	-15	-1	-10[16.7 µM]	0	0
CN1/C(=C\C(=O)COC(=O)c2ccc([N+](=O)[O-])o2)C(C)(C)c2ccccc21	0	0	-5	2	0
CCOC(=O)C1=C(O)C(=O)N(Cc2cccnc2)C1c1ccc(C)cc1 (configuration not stated)	2	-1	-2	-1	44*
CCOC(=O)N1CCN(C(=O)COc2cccc3c2CCN(Cc2ccc(F)cc2)C3=O)CC1	·	·	57*	·	·
